# Reference: ChEMBL document CHEMBL4304758, “Development of Peptide-Based Sirtuin Defatty-Acylase Inhibitors Identified by the Fluorescence Probe, SFP3, That Can Efficiently Measure Defatty-Acylase Activity of Sirtuin” (J Med Chem, 2019)
# Structures can show the parent of a compound that is named as a salt. Calls of active or inactive are those of the source. No cut-off for these calls is given here. Residues, ends and D or L forms follow the SMILES beside them. *: point of attachment. Phenylacetyl(4-E-phenylazo) = O=C(Cc1ccc(/N=N/c2ccccc2)cc1)*; X5 = CCN(CC)c1ccc(/N=N/c2ccc(CC(=O)*)cc2)cc1; X3 = CN(C)c1ccc(/N=N/c2ccc(CCC(=O)*)cc2)cc1; X2 = CN(C)c1ccc(/N=N/c2ccc(C(=O)*)cc2)cc1; Tfa = O=C(C(F)(F)F)*
# What was measured:
# [1] = molecular target: T1, NAD-dependent protein deacetylase sirtuin-3, mitochondrial (Homo sapiens) (UniProt Q9NTG7); assay: Inhibition of recombinant human SIRT3 (118 to 399 residues) demyristoylase activity expressed in Escherichia coli at 1 uM using p53(Myr)-AMC as substrate measured after 3 hrs in presence of NAD+ and trypsin by fluorescence assay relative to control
# T1 sequence (whole entry): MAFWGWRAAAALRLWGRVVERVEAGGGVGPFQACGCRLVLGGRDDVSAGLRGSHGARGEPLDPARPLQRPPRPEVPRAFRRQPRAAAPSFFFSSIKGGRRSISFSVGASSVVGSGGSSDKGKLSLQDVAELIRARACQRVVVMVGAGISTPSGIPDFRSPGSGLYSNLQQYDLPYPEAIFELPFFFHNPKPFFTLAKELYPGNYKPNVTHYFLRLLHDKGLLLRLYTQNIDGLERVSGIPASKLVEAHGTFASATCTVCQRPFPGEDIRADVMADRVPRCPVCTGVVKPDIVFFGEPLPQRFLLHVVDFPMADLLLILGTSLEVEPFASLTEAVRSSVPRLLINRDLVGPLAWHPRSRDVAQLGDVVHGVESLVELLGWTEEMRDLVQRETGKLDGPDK
# How it was run: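 SIRT3 at 120 nM with 50 μM p53(Myr)-AMC and 500 μM NAD⁺ in Tris-HCl pH 8.0/NaCl/DTT/Triton buffer, 0.5% DMSO, 3 h at room temperature. Trypsin (100 nM) plus nicotinamide (1 mM) then added. Fluorescence Ex 355/Em 460 nm every 5 min for 20 min at 37 °C. n = 3.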
# [2] = molecular target: T2, NAD-dependent protein deacetylase sirtuin-1 (Homo sapiens) (UniProt Q96EB6); assay: Inhibition of recombinant human C-terminal His6-tagged SIRT1 (Met1 to Ser747 residues) defatty-acylase activity expressed in Escherichia coli at 2 uM using SFP3 as substrate measured at 5 mins interval for 60 mins in presence of NAD+ by fluorescence assay relative to control
# T2 sequence (whole entry): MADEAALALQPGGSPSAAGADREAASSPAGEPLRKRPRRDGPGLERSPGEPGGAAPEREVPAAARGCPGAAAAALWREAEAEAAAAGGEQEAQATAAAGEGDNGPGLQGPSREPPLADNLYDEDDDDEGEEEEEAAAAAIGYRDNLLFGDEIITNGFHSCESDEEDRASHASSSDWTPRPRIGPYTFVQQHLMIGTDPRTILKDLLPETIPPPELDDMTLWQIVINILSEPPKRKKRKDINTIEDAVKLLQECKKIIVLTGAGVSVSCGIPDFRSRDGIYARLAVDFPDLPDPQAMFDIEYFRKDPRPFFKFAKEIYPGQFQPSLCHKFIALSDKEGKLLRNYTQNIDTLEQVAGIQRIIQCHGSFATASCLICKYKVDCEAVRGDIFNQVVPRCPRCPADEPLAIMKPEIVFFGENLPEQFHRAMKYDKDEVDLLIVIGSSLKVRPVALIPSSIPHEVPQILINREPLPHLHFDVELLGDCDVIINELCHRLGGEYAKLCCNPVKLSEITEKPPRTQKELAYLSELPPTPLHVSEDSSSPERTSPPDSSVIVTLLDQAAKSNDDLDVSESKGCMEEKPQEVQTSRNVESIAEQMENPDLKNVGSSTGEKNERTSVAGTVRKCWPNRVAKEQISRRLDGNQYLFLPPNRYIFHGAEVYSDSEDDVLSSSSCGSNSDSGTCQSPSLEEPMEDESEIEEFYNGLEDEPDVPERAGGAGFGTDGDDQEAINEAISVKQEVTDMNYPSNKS
# [3] = molecular target: T2, NAD-dependent protein deacetylase sirtuin-1 (Homo sapiens); assay: Inhibition of recombinant human C-terminal His6-tagged SIRT1 (Met1 to Ser747 residues) demyristoylase activity expressed in Escherichia coli at 1 uM using p53(Myr)-AMC as substrate measured after 3 hrs in presence of NAD+ and trypsin by fluorescence assay relative to control
# How it was run: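 SIRT1 at 14 nM final with 50 μM p53(Myr)-AMC and 500 μM NAD⁺ in Tris-HCl pH 8.0/NaCl/DTT/Triton buffer, 0.5% DMSO, 3 h at room temperature. Trypsin (100 nM final) plus nicotinamide (1 mM final) then added. Fluorescence Ex 355/Em 460 nm read every 5 min for 20 min at 37 °C. n = 3.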
# [4] = molecular target: NAD-dependent protein deacylase sirtuin-6 (Homo sapiens) (UniProt Q8N6T7); assay: Inhibition of recombinant human N-terminal polyhis-tagged SIRT6 (1 to 355 residues) defatty-acylase activity expressed in Escherichia coli at 2 uM using SFP3 as substrate measured at 5 mins interval for 60 mins in presence of NAD+ by fluorescence assay relative to control
# Sequence of NAD-dependent protein deacylase sirtuin-6 (Homo sapiens) (Q8N6T7 whole entry, the tested form may be a part): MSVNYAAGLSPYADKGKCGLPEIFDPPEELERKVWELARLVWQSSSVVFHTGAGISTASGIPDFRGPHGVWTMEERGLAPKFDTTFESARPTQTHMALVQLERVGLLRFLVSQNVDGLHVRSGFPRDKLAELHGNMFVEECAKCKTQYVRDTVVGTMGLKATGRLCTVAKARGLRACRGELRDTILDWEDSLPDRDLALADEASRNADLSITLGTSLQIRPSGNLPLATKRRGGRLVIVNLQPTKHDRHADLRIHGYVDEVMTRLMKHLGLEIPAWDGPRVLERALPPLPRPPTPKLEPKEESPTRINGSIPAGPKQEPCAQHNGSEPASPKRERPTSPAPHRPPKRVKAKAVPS
# [5] = molecular target: T3, NAD-dependent protein deacetylase sirtuin-2 (Homo sapiens) (UniProt Q8IXJ6); assay: Time-dependent inhibition of recombinant human SIRT2 defatty-acylase activity at 62.5 to 1000 nM using SFP3 as substrate measured at 5 mins interval for 60 mins in presence of NAD+ by fluorescence assay
# T3 sequence (whole entry): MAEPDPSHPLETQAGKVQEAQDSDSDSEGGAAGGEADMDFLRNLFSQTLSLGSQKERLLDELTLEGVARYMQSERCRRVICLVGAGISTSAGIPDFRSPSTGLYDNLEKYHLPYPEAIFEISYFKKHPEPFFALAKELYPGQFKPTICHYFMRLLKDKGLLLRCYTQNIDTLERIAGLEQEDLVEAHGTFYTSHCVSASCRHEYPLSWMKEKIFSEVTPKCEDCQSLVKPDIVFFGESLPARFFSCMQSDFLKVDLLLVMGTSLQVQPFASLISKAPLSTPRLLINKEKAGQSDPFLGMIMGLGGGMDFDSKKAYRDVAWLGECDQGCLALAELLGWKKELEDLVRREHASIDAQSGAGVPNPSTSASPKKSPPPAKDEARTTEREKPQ
# [6] = molecular target: T3, NAD-dependent protein deacetylase sirtuin-2 (Homo sapiens); assay: Inhibition of recombinant human SIRT2 demyristoylase activity at 1 uM using p53(Myr)-AMC as substrate measured after 3 hrs in presence of NAD+ and trypsin by fluorescence assay relative to control
# [7] = molecular target: T1, NAD-dependent protein deacetylase sirtuin-3, mitochondrial (Homo sapiens); assay: Inhibition of recombinant human SIRT3 (118 to 399 residues) defatty-acylase activity expressed in Escherichia coli at 2 uM using SFP3 as substrate measured at 5 mins interval for 60 mins in presence of NAD+ by fluorescence assay relative to control
# How it was run: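 SIRT3 at 60 nM final with 2.5 μM SFP3 and 500 μM NAD⁺ in Tris-HCl pH 8.0, 150 mM NaCl, 1 mM DTT, 0.05% Triton X-100. Final DMSO 0.2%, or 0.5% for AGK2/NAM. Fluorescence Ex 485/Em 535 nm every 5 min for 60 min at 37 °C. n = 3.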
# [8] = molecular target: T3, NAD-dependent protein deacetylase sirtuin-2 (Homo sapiens); assay: Inhibition of recombinant human SIRT2 defatty-acylase activity at 2 uM using SFP3 as substrate measured at 5 mins interval for 60 mins in presence of NAD+ by fluorescence assay relative to control
Compound,inhibition [1] [%],inhibition [2] [%],inhibition [3] [%],inhibition [4] [%],TDI [5],inhibition [6] [%],inhibition [7] [%],inhibition [8] [%]
CC[C@H](C)[C@H](NC(=O)[C@H](CCCNC(=N)N)NC(C)=O)C(=O)N[C@@H](CCCCNC(=O)c1ccc(/N=N/c2ccc(N(C)C)cc2)cc1)C(=O)N[C@@H](CCCNC(=N)N)C(=O)N[C@@H](Cc1ccc(O)cc1)C(N)=O (Ac-RIK(X2)RY-NH2),34,22,42,13,inactive,,,
CC[C@H](C)[C@H](NC(=O)[C@H](CCCNC(=N)N)NC(C)=O)C(=O)N[C@@H](CCCCNC(=O)Cc1ccc(/N=N/c2ccc(N(CC)CC)cc2)cc1)C(=O)N[C@@H](CCCNC(=N)N)C(=O)N[C@@H](Cc1ccc(O)cc1)C(N)=O (Ac-RIK(X5)RY-NH2),,,,28,,,,
CC[C@H](C)[C@H](NC(=O)[C@@H](NC(=O)[C@H](CCCCNC(=O)Cc1ccc(/N=N/c2ccccc2)cc1)NC(=O)[C@H](CC(=O)O)NC(=O)[C@H](CO)NC(C)=O)[C@@H](C)O)C(N)=O (Ac-SDK(Phenylacetyl(4-E-phenylazo))TI-NH2),5.6,18,31,2.6,,17,14,
CC[C@H](C)[C@H](NC(=O)[C@@H](NC(=O)[C@H](CCCCNC(=O)c1ccc(/N=N/c2ccc(N(C)C)cc2)cc1)NC(=O)[C@H](CC(=O)O)NC(=O)[C@H](CO)NC(C)=O)[C@@H](C)O)C(N)=O (Ac-SDK(X2)TI-NH2),-1.1,8.9,3.2,11,,2,10,7.8

# Now from value to compound:
inhibition [1] [%],inhibition [2] [%],inhibition [3] [%],inhibition [4] [%],TDI [5],inhibition [6] [%],inhibition [7] [%],inhibition [8] [%],Compound
58,16,32,3.1,,,,,CC[C@H](C)[C@H](NC(=O)[C@H](CCCNC(=N)N)NC(C)=O)C(=O)N[C@@H](CCCCNC(=O)C(F)(F)F)C(=O)N[C@@H](CCCNC(=N)N)C(=O)N[C@@H](Cc1ccc(O)cc1)C(N)=O (Ac-RIK(Tfa)RY-NH2)
11,,42,13,inactive,23,,,CC[C@H](C)[C@H](NC(=O)[C@H](CCCNC(=N)N)NC(C)=O)C(=O)N[C@@H](CCCCNC(=O)CCc1ccc(/N=N/c2ccc(N(C)C)cc2)cc1)C(=O)N[C@@H](CCCNC(=N)N)C(=O)N[C@@H](Cc1ccc(O)cc1)C(N)=O (Ac-RIK(X3)RY-NH2)
,,,0.64,,,,,CC[C@H](C)[C@H](NC(=O)[C@H](CCCCNC(=O)Cc1ccc(/N=N/c2ccccc2)cc1)NC(=O)[C@@H](NC(C)=O)C(C)C)C(=O)N[C@@H](CCCCN)C(=O)N[C@@H](CCCCN)C(N)=O (Ac-VK(Phenylacetyl(4-E-phenylazo))IKK-NH2)
